Measured values taken from publication PMC7174984 (Bioconjugate chemistry, 2020).
Where two headings read alike, the source gives them in different places. Blank lines part the entries; values can stand above or below the compound they belong to.

What was measured:
MDA-MB-231 cells [1] = experiment: Cellular uptake of dyes, blocking experiment; type: cell-based, Human; settings: for effect of BSA added to SFM on cellular uptake: BSA only in the media, FACS; for effect of serum on cellular uptake: media with 10% FBS versus serum free media; for effect of BSP on cellular uptake in SFM: 250 μM BSP
Procedure, shortened: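 MDA-MB-231 cells (50,000) seeded in serum medium overnight, then starved 4 h in serum-free medium. Groups: no serum (reference), 10% FBS, and 250 μM BSP preblock for 5 min with or without serum. Test compound added for 30 min, then washed. Read by confocal (670 nm excitation) or by FACS after enzyme-free detachment (633 nm excitation, 750/45 emission). Separate arms used DMOG 24 h beforehand for hypoxia, or BSA alone in medium.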

HepG2 cells = experiment: Cellular uptake of dyes into HepG2 liver cancer cells; type: cell-based; settings: compared with MDA-MB-231 data
Procedure, shortened: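 HepG2 cells kept in DMEM with 10% FBS at 37 °C and 5% CO₂, passaged at 70% confluency. Live-cell dye uptake imaged by confocal microscopy with a 20×/0.75 water objective; NIR excitation at 670 nm, detection at 716−789 nm.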

HSA [2] = target: T1, HSA (Homo sapiens, UniProt P02768); experiment: UV-vis/fluorescence spectroscopy of dye interaction with albumin; type: binding; settings: for formation of noncovalent adduct with albumin: UV absorbance maximum shift on mixing with HSA or serum
MDA-MB-231 cells [3] = experiment: BSA-FITC and dye colocalization by confocal microscopy; type: cell-based, Human
Procedure, shortened: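 50,000 MDA-MB-231 cells (grown in DMEM/10% FBS, 37 °C, 5% CO₂) incubated with test dye (10 μM) and equimolar BSA-FITC, either mixed just before use, preincubated 24 h, or added with BSA-FITC whose Cys34 was blocked by 24 h 6-maleimidohexanoic acid pretreatment. Cells then washed twice with PBS and imaged confocally (NIR: 670 nm excitation, 716−789 nm; FITC: 490 nm excitation, 500−589 nm). Pearson coefficient computed.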

[4] = test system: subcutaneous triple negative breast tumors (E0771); type: in vivo, C57Bl/6 mice; settings: 25 nmol iv
Procedure, shortened: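 Female C57Bl/6 mice, 6 wk old (20−30 g), inoculated subcutaneously in left flank with 5 × 10⁶ E0771 cells in PBS. 25 nmol test compound in 10% BSA given iv; NIR imaging (760 nm excitation, 4 mW/cm²) at 0.5, 1, 2, 4, 24 and 48 h. TBR = tumor fluorescence over nearby healthy tissue; at least 3 animals per time point; mean ± s.d.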

[5] = Biodistribution in resected tumors and organs at 48 h post-injection; type: in vivo, C57Bl/6 mice; settings: 25 nmol iv, tumors and organs resected 48 h post-injection
Procedure, shortened: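 Tumor-bearing C57Bl/6 mice (subcutaneous E0771) anesthetized with ketamine (100 mg/kg) and xylazine (10 mg/kg), abdomen opened by midline incision; 25 nmol test compound in 10% BSA given iv. Imaged at 48 h with intraoperative NIR system (760 nm excitation, 4 mW/cm²; 800 nm emission). ROI signal/background ratio over organs or tumor; at least 3 animals; one-way ANOVA with Tukey test; mean ± s.d.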

[6] = Pharmacokinetics, clearance and urinary excretion; type: in vivo, CD-1 mice; settings: 25 nmol iv
Procedure, shortened: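 Healthy CD-1 mice (25 g) dosed iv with 25 nmol test compound in saline with 10% BSA. Blood taken at 0, 10, 30, 60, 120, 180, 240 and 300 min, spun 3000 rpm for 20 min; plasma fluorescence read by NIR imaging. For excretion, male mice had the penis ligated before dosing and were killed at 4 h; urine fluorescence read by spectrophotometer.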

OATP1B3 [7] = settings: PC-3 prostate cancer xenograft; cited from earlier work
OATP1B3 [8] = settings: ARCePE prostate cancer xenograft; cited from earlier work
HSA [9] = target: T1, HSA; settings: absorption maxima red-shifted in presence of albumin; cited from earlier work
albumin = settings: cited from earlier work

T1 sequence (P02768 25-609): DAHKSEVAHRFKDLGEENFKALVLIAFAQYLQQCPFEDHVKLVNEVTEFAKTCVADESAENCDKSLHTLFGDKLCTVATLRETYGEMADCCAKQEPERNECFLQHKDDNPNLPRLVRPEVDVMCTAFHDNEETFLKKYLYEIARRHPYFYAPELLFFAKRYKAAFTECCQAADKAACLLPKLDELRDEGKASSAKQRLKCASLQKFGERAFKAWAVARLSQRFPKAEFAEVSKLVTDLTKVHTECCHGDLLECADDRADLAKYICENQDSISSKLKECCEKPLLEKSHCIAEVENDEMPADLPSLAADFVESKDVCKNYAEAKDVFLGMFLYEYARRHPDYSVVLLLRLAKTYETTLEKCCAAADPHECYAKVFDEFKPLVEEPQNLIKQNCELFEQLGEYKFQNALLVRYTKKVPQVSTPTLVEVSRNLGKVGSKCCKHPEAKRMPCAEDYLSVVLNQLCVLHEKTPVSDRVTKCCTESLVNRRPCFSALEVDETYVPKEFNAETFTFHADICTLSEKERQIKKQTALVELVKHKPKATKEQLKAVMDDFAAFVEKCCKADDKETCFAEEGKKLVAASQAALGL

formation of noncovalent adduct with albumin (HSA [2]): form a non-covalent adduct with albumin | displacement of dye from albumin by BSP (HSA [2]; up to 50 equiv BSP, either order of addition): not displaced from albumin by BSP | persistence in body at 48 h (biodistribution) [5]: persisted | urinary excretion ([6]; CD-1 mice): Insignificant urinary excretion | blood plasma (fluorescence) elimination half-life ([6]; healthy CD-1 mice, plasma fluorescence up to 5 h): 3.253 h
SMILES: CC1(C)C(/C=C/C2=C(Cl)C(=C/C=C3\N(CCCCCC(=O)O)c4ccccc4C3(C)C)/CCC2)=[N+](CCCCCC(=O)O)c2ccccc21 [1-Cl]
effect of BSA added to SFM on cellular uptake (MDA-MB-231 cells [1]): almost identical to those in serum | effect of serum on cellular uptake (MDA-MB-231 cells [1]): suppressed | decrease of uptake by BSP (MDA-MB-231 cells [1]; serum free media, 250 μM BSP preblock, dye 20 μM, FACS quantitation): 40−50% | uptake into HepG2 cells, trend (HepG2 cells): followed the same trends | Pearson coefficient of colocalization (MDA-MB-231 cells [3]; 1-Cl preincubated with Cys34-blocked BSA-FITC): 0.56 | Pearson coefficient of colocalization with BSA-FITC (MDA-MB-231 cells [3]; dye 10 μM and ~1 equiv BSA-FITC, noncovalent adduct): 0.65 | time post-injection at which high contrast was observed [4]: 48 h | maximum TBR ([4]; 48 h post-injection): 3.5 | tumor accumulation and persistence ([4]; up to 48 h): high tumor accumulation and prolonged retention | reduction of tumor uptake on OATP1B3 knockdown (OATP1B3 [7]): approximately 40% | reduction of tumor uptake on OATP1B3 knockdown (OATP1B3 [8]): ~ 25%

formation of noncovalent adduct with albumin (HSA [2]): appear to form noncovalent adducts
SMILES: CC1(C)C(=CC=C2CCCC(C=CC3=[N+](CCCCS(=O)(=O)[O-])c4ccccc4C3(C)C)=C2Cl)N(CCCCS(=O)(=O)[O-])c2ccccc21.[Na+] [2-Cl]
effect of BSP on cellular uptake in SFM (MDA-MB-231 cells [1]; serum free media): suppressed | effect of BSA added to SFM on cellular uptake (MDA-MB-231 cells [1]): suppressed | effect of serum on cellular uptake (MDA-MB-231 cells [1]): suppressed

SMILES: CCCN1C(=CC=C2CCCC(C=CC3=[N+](CCC)c4ccccc4C3(C)C)=C2Cl)C(C)(C)c2ccccc21.[I-] [4-Cl]
formation of noncovalent adduct with albumin (HSA [9]): implying noncovalent complexation

SMILES: O=C1OC(c2ccc(O)c(S(=O)(=O)O)c2)(c2ccc(O)c(S(=O)(=O)O)c2)c2c(Br)c(Br)c(Br)c(Br)c21 [BSP, Bromosulfophthalein]
fraction bound to albumin (albumin; after iv injection): more than 99% | unbound BSP (albumin; equimolar concentrations of BSP and albumin): less than 0.1%

formation of noncovalent adduct with albumin (HSA [2]): appear to form noncovalent adducts
SMILES: CC1(C)C(/C=C/C=C/C=C/C=C2\N(CCCCS(=O)(=O)[O-])c3ccc4ccccc4c3C2(C)C)=[N+](CCCCS(=O)(=O)[O-])c2ccc3ccccc3c21.[Na+] [ICG]
effect of BSP on cellular uptake in SFM (MDA-MB-231 cells [1]; serum free media): suppressed | effect of BSA added to SFM on cellular uptake (MDA-MB-231 cells [1]): suppressed | effect of serum on cellular uptake (MDA-MB-231 cells [1]): suppressed
